Data set [1] has as its target T1, UDP-glucuronosyltransferase 1A3 (Homo sapiens, UniProt P35503).
T1 sequence (P35503 whole entry): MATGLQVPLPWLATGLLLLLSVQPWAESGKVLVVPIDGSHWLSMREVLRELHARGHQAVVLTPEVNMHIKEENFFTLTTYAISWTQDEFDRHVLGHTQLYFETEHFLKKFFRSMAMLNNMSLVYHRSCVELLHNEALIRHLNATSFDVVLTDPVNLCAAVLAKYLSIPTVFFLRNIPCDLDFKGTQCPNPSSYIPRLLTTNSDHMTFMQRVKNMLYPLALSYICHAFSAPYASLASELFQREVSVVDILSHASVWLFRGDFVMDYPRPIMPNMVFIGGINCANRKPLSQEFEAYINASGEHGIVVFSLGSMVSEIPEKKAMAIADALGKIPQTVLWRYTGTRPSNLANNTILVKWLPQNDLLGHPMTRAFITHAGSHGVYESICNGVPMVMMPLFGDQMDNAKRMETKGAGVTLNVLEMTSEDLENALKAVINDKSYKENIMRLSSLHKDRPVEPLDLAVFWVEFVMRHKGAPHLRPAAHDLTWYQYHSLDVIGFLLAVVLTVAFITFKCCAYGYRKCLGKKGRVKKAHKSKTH
Briefly: Activity of human UGT1A3 expressed in microsomes isolated from baculovirus infected insect cell assessed as enzyme-mediated 5-hydroxy-5-(4-((6-methoxy-1-methyl-1H-benzo[d]imidazol-2-yl)methoxy)benzyl)thiazolidine-2,4-dione formation at 20 uM after 4 hrs by radio-HPLC/LC-MS/MS analysis in presence of NADPH-generating system and NADPH-generating system/SAM in presence of UDPGA and UDPGA/SAM. It counts as ADME.

Data set [2] deals with T2, UDP-glucuronosyltransferase 1A9 (Homo sapiens, UniProt O60656).
T2 sequence (O60656 whole entry): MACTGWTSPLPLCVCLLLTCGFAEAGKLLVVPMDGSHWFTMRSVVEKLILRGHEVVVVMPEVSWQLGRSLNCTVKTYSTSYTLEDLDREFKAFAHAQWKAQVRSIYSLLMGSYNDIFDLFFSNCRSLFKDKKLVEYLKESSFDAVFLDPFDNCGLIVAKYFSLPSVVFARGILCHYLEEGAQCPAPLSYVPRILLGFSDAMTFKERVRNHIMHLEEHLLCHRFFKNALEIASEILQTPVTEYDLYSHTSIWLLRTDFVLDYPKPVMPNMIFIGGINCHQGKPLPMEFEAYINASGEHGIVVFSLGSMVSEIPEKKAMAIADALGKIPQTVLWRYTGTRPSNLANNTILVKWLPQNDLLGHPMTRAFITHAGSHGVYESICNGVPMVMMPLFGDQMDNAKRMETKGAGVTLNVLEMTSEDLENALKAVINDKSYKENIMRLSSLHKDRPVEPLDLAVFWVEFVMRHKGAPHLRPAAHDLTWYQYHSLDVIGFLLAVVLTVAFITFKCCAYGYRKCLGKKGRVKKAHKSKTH
Briefly: Activity of human UGT1A9 expressed in microsomes isolated from baculovirus infected insect cell assessed as enzyme-mediated (2S,3S,4S,5R,6R)-6-((1-carboxy-2-(4-((6-methoxy-1-methyl-1H-benzo[d]imidazol-2-yl)methoxy)phenyl)ethylthio)carbonylamino)-3,4,5-trihydroxytetrahydro-2H-pyran-2-carboxylic acid formation at 20 uM after 4 hrs by radio-HPLC/LC-MS/MS analysis in presence of UDPGA. It counts as ADME.

A further data set has as its target Cytochrome P450 2C19 (Homo sapiens, UniProt P33261). Briefly: Activity of human CYP2C19 expressed in microsomes isolated from baculovirus infected insect cell assessed as enzyme-mediated 2-hydroxy-3-(4-((6-methoxy-1-methyl-1H-benzo[d]imidazol-2-yl)methoxy)phenyl)propanamide formation at 20 uM after 2 hrs by radio-HPLC/LC-MS/MS analysis in presence of NADPH-generating system and NADPH-generating system/SAM. It counts as ADME. Summed up: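 Baculovirus/insect-cell microsomes expressing single human CYPs, 1 mg/ml protein, with 50 mM potassium phosphate (pH 7.4) or 100 mM Tris-HCl (pH 7.5). NADPH-generating system: 2 mM NADP⁺, 20 mM glucose 6-phosphate, 2 units/ml G6PDH, 10 mM MgCl₂. [¹⁴C]rivoglitazone at 20 μM, 2 h at 37°C with shaking. Control used insect-cell control supersomes. Stopped with acetonitrile; supernatant concentrated under nitrogen; metabolites analysed by radio-HPLC, LC-MS and LC-MS/MS.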

A short description of data set [3]: Drug metabolism in monkey hepatocytes assessed as formation of 2-((4-((2,4-dioxothiazolidin-5-yl)methyl)phenoxy)methyl)-1-methyl-1H-benzo[d]imidazol-6-yl hydrogen sulfate at 30 uM after 3 hrs by radio-HPLC/LC-MS/MS analysis. Particulars: cynomolgus monkey.
Data set [4] has as its target T3, UDP-glucuronosyltransferase 1A7 (Homo sapiens, UniProt Q9HAW7).
T3 sequence (Q9HAW7 whole entry): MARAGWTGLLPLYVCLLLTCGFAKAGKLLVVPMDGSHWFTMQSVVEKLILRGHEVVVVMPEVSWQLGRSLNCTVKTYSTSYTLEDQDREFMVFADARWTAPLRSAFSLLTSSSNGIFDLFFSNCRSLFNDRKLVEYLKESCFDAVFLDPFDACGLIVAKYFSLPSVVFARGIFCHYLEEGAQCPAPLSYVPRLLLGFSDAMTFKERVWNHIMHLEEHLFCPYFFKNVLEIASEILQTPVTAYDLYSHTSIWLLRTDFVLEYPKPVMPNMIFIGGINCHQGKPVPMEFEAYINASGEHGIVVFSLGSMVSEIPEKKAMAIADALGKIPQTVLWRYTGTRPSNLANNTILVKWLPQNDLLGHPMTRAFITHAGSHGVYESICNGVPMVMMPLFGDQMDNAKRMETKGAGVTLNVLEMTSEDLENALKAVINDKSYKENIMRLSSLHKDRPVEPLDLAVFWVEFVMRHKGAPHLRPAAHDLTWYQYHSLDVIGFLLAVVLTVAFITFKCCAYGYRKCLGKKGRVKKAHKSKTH
Briefly: Activity of human UGT1A7 expressed in microsomes isolated from baculovirus infected insect cell assessed as enzyme-mediated (2S,3S,4S,5R,6R)-3,4,5-trihydroxy-6-(5-(4-((6-methoxy-1-methyl-1H-benzo[d]imidazol-2-yl)methoxy)benzyl)-2,4-dioxothiazolidin-3-yl)tetrahydro-2H-pyran-2-carboxylic acid formation at 20 uM after 4 hrs by radio-HPLC/LC-MS/MS analysis in presence of UDPGA. It counts as ADME.

The structures appear in SMILES notation.

Chain of Cytochrome P450 2C19 (P33261 whole entry): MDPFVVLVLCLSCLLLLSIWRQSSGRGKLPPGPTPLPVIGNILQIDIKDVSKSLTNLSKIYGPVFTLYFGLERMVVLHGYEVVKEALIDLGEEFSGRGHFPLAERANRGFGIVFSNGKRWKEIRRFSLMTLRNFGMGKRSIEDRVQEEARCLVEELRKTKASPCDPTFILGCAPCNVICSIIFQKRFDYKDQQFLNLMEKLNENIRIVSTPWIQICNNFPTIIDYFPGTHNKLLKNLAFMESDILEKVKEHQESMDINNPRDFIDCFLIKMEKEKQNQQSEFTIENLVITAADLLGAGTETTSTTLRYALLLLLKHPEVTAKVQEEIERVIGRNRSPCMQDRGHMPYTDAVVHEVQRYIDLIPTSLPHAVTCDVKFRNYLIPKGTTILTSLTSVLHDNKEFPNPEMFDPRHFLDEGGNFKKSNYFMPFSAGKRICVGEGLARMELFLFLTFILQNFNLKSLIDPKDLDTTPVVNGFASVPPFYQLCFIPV

As for `COc1ccc2nc(COc3ccc(C[14CH]4SC(=O)NC4=O)cc3)n(C)c2c1.Cl` (racemic), the Drug metabolism result in data set [1] is on record as “metabolite_not_detected”; in data set [2] it was “metabolite_not_detected”; at Cytochrome P450 2C19, “metabolite_detected”; in data set [3] it was “metabolite_detected”; in data set [4], “metabolite_not_detected”.

Source of the values: ChEMBL document CHEMBL3526048, “In vitro metabolism of rivoglitazone, a novel peroxisome proliferator-activated receptor γ agonist, in rat, monkey, and human liver microsomes and freshly isolated hepatocytes” (Drug Metab Dispos, 2011).
